Columns and labels:
[1] = Half life of compound in PBS with HSA suspension; assay type: ADME; conditions: human, HSA (human serum albumin) in PBS
Outline: (§1)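 Lactone-ring hydrolysis of 1 uM drug at 37 °C and pH 7.4, incubated in PBS, in PBS containing physiologically relevant HSA or albumin-free red blood cells, or in whole human blood. Isocratic acetonitrile/2% triethylamine acetate (pH 5.5) at 1 mL/min; lactone eluted near 7.0 min, carboxylate near 2.0 min.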

[2] = % lactone at different intervals of time in PBS with HSA suspension; assay type: ADME; conditions: human, buffer; outline: as §1
[3] = Equilibrium association constant interacting with unilamellar vesicles of negatively charged DMPG in PBS buffer at pH of 7.4 and 37 degrees celsius.; assay type: ADME; conditions: pH 7.4
Outline: (§2)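 Fluorescence anisotropy titration of 1 uM total drug with small unilamellar vesicles (DMPC or DMPG) in PBS, pH 7.4, 37 °C. SUVs were sonicated from 10 mg/mL lipid stocks and annealed 30 min at 37 °C; DMPG pH was readjusted to 7.4. Readings were taken about 0.5–1 min after mixing. K came from least-squares slopes of double-reciprocal plots (1/bound fraction vs 1/[lipid]).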

[4] = Half life in human blood.; assay type: ADME, organism-based; conditions: whole blood; outline: as §1
[5] = % lactone at different intervals of time in PBS with RBC suspension; assay type: ADME; conditions: erythrocytes; outline: as §1
[6] = Half life for of compound in PBS with RBC suspension; assay type: ADME; conditions: RBC (red blood cell) suspension in PBS; outline: as §1
Homo sapiens = organism: Homo sapiens; test: % lactone at different intervals of time in human blood.; assay type: ADME, organism-based; outline: as §1
[7] = Half life of compound in PBS suspension; assay type: ADME; outline: as §1
[8] = Equilibrium association constant interacting with unilamellar vesicles of electroneutral in PBS buffer at pH 7.4; assay type: ADME; outline: as §2
[9] = % lactone at different intervals of time in PBS suspension; assay type: ADME; conditions: buffer; outline: as §1
Tumor Cell line = test: Mean GI50 against variety of human tumor cell lines; assay type: functional
Outline: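 NCI tumour cell panel: 5000–40 000 cells/well preincubated 24 h at 37 °C, then exposed 48 h (5% CO2) to five 10-fold dilutions from DMSO stocks. Highest well concentration in routine testing was 10^-4 M. Growth was read by sulforhodamine B protein staining.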

MDA-MB-435 [10] = test: Inhibition against MDA-MB-435 human breast cancer cells in the presence of 1 mg/mL HSA
MDA-MB-435 [11] = test: Inhibition against MDA-MB-435 human breast cancer cells in the absence of HSA; assay type: functional, cell-based
Outline: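 MDA-MB-435 S human breast cancer cells exposed to drug with or without added HSA. Viability was read after a 3-day growth assay by sulforhodamine B staining of protein remaining attached to the dish.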

U-87 MG [12] = test: Inhibition of tumor growth at day 28 postimplantation after administration of 10 mg/kg/day in nude mouse U87 glioma subcutaneous model system; assay type: functional, U-87MG ATCC; conditions: sc, 672 h
[13] = Inhibition against MDA-MB-435 S human breast cancer cells in the absence of albumin; assay type: functional, cell-based
Outline: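 Read-out was sulforhodamine B, which stains protein in cells and cell fragments still attached to the dish bottom, including dying or dead attached cells. IC50 was derived from the cell survival profiles.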

U-87 MG [14] = test: Inhibition of tumor growth at day 28 postimplantation after administration of 3 mg/kg/day in nude mouse U87 glioma subcutaneous model system; assay type: functional, U-87MG ATCC; conditions: sc, 672 h

Row | SMILES | half-life [1] | Lactone [2] | KDMPG [3] | half-life [4] | Lactone [5] | half-life [6] | Lactone (Homo sapiens) | half-life [7] | KDMPC [8] | Lactone [9] | GI50 (Tumor Cell line) | IC50 (MDA-MB-435 [10]) | IC50 (MDA-MB-435 [11]) | inhibition in vivo at 10 mg/kg/day (U-87 MG [12]) | IC50 [13] | half-life ([6]; human) | inhibition in vivo at 3 mg/kg/day (U-87 MG [14])
1 | CC[C@@]1(O)C(=O)OCc2c1cc1n(c2=O)Cc2c-1nc1ccccc1c2[Si](C)(C)CCCCl | 16 min | 2.7% | 2500 M⁻¹ | 85.6 min | 43.4% | 59.7 min | 2.2% | 23.3 min | 2800 M⁻¹ | 12% | – | – | – | – | – | – | –
2 | CC[C@@]1(O)C(=O)OCc2c1cc1n(c2=O)Cc2cc3c(CN(C)C)c(O)ccc3nc2-1 [TOPOTECAN] | – | – | 50 M⁻¹ | – | – | – | – | – | 10 M⁻¹ | – | – | – | – | – | – | – | –
3 | CC[C@@]1(O)C(=O)OCc2c1cc1n(c2=O)Cc2cc3cc(O)ccc3nc2-1 [HYDROXYCAMPTOTHECIN] | – | – | – | – | – | – | – | – | – | – | 36 nM | – | – | – | – | – | –
4 | CC[C@@]1(O)C(=O)OCc2c1cc1n(c2=O)Cc2cc3ccccc3nc2-1 [CAMPTOTHECIN] | 11.9 min | < 0.5% | 100 M⁻¹ | – | 34.6% | 30.8 min | 5.3% | – | 100 M⁻¹ | 17% | 44 nM | 375 nM | 15 nM | – | – | – | –
5 | CC[C@@]1(O)C(=O)OCc2c1cc1n(c2=O)Cc2c-1nc1ccc(O)cc1c2[Si](C)(C)CCCCl | 48 min | 17.2% | 1200 M⁻¹ | 65.3 min | 50.2% | 67.7 min | 17.8% | 29.5 min | 2200 M⁻¹ | 11.3% | – | – | – | – | – | – | –
6 | CC[C@@]1(O)C(=O)OCc2c1cc1n(c2=O)Cc2c-1nc1ccc(O)cc1c2[Si](C)(C)C(C)(C)C [AR-67] | 119 min | 10.5% | 2800 M⁻¹ | – | 41.4% | – | 30.5% | 31.8 min | 2500 M⁻¹ | 10.2% | 21 nM | – | – | 73% | 14 nM | 51.4 min | 61%
7 | CC[C@@]1(O)C(=O)OCc2c1cc1n(c2=O)Cc2c-1nc1ccccc1c2[Si](C)(C)C(C)(C)C | 46.3 min | 0.1% | 16000 M⁻¹ | 71 min | 59.4% | 79.4 min | 1% | 27.9 min | 15500 M⁻¹ | 12.2% | – | – | – | – | – | – | –
8 | CCc1c2c(nc3ccc(O)cc13)-c1cc3c(c(=O)n1C2)COC(=O)[C@]3(O)CC [7-ETHYL-10-HYDROXYCAMPTOTHECIN] | 36.1 min | – | 160 M⁻¹ | 32 min | 37.5% | 24.4 min | 19.5% | 20.9 min | 260 M⁻¹ | 15.3% | – | – | – | – | – | – | –

From ChEMBL document CHEMBL1133088 (J Med Chem, 2000)
